According to ChEMBL document CHEMBL1811843, “Analogue-based design, synthesis and molecular docking analysis of 2,3-diaryl quinazolinones as non-ulcerogenic anti-inflammatory agents” (Bioorg Med Chem, 2011):

Species: Rattus norvegicus
Test: animal or person
Settings: po, 6 h, read-out: INH
Compound COc1ccc2c(c1)c(CC(=O)O)c(C)n2C(=O)c1ccc(Cl)cc1 [INDOMETHACIN] has an inhibition in vivo at 10 mg/kg of 13%.

Each compound was assayed on Rattus norvegicus (assay: Antiinflammatory activity in rat assessed as inhibition of carrageenan-induced paw edema at 50 mg/kg, po measured after 90 min by Plethysmograph). Settings: 1.5 h.
Assay type: functional
Summary of the method: (§1)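 Rats randomly grouped, six per group, housed at 25 °C with a 12 h light/dark cycle and acclimatized one week. Test compounds given orally at 50 mg/kg with CMC-Na as vehicle, and indomethacin 10 mg/kg as standard. Edema induced by 0.1 ml carrageenan solution injected into the hind paw. Paw volume measured by mercury-displacement plethysmograph before and 90, 180, 270 and 360 min after injection. % edema inhibition calculated from test and control paw volumes before and after carrageenan. Results given as mean ± SEM.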
For CSc1ccc(-n2c(-c3ccccc3)nc3cc(F)ccc3c2=O)cc1, the inhibition in vivo at 50 mg/kg was 29%. With COc1ccc(-c2nc3cc(F)ccc3c(=O)n2-c2ccc(SC)cc2)cc1 the inhibition in vivo at 50 mg/kg was 31%. CS(=O)(=O)c1ccc(-n2c(-c3ccccc3)nc3ccc(Br)cc3c2=O)cc1 gave an inhibition in vivo at 50 mg/kg of 38%. In the case of COc1ccc(-c2nc3ccccc3c(=O)n2-c2ccc(SC)cc2)cc1, the inhibition in vivo at 50 mg/kg is reported as 30%. CS(=O)(=O)c1ccc(-n2c(-c3ccccc3)nc3cc(F)ccc3c2=O)cc1 was tested, and the inhibition in vivo at 50 mg/kg was 30%. COc1ccc(-c2nc3cc(Cl)ccc3c(=O)n2-c2ccc(S(C)(=O)=O)cc2)cc1 was tested, and the inhibition in vivo at 50 mg/kg was 37%. For CS(=O)(=O)c1ccc(-n2c(-c3ccccc3)nc3ccccc3c2=O)cc1, the inhibition in vivo at 50 mg/kg was 30%.

Each compound was assayed on Rattus norvegicus (assay: Toxicity in albino Wistar rat assessed as ulcerogenic activity measuring gastric ulcer lesion index at 50 mg/kg, po once daily for four consecutive days). Settings: in vivo.
Assay type: organism-based, Stomach
Parameters: dose 50 mg/kg, route oral
Summary of the method: (§2)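 Wistar albino rats (150–200 g, either sex, fasted) were randomized into groups of 10 and dosed orally once daily for four days alongside a vehicle control group. Rats were killed under deep ether anaesthesia and stomachs removed, opened along the greater curvature, and examined under a dissecting microscope for lesions or bleeding. Ulcer lesion index is given in cm.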
Work on COc1ccc2c(c1)c(CC(=O)O)c(C)n2C(=O)c1ccc(Cl)cc1 [INDOMETHACIN] yielded an Activity of 11.48 cm.

Each compound was assayed on Rattus norvegicus (assay: Toxicity in albino Wistar rat assessed as ulcerogenic activity measuring gastric ulcer lesion index at 100 mg/kg, po once daily for four consecutive days). Settings: in vivo.
Assay type: organism-based, Stomach
Parameters: dose 100 mg/kg, route oral
Summary of the method: as §2
CS(=O)(=O)c1ccc(-n2c(-c3ccccc3)nc3ccc(Br)cc3c2=O)cc1 was tested, and the Activity was 0 cm.

Species: Rattus norvegicus
Test: animal or person
Settings: po, 3 h, read-out: INH
COc1ccc2c(c1)c(CC(=O)O)c(C)n2C(=O)c1ccc(Cl)cc1 [INDOMETHACIN] was tested, and the inhibition in vivo at 10 mg/kg was 58%.

Species: Rattus norvegicus
Test: animal or person
Settings: po, 1.5 h, read-out: INH
COc1ccc2c(c1)c(CC(=O)O)c(C)n2C(=O)c1ccc(Cl)cc1 [INDOMETHACIN] was tested, and the inhibition in vivo at 10 mg/kg was 41%.

What follows are compounds tested on Rattus norvegicus (assay: Antiinflammatory activity in rat assessed as inhibition of carrageenan-induced paw edema at 50 mg/kg, po measured after 270 min by Plethysmograph). Settings: 4.5 h.
Assay type: functional
Summary of the method: as §1
CSc1ccc(-n2c(-c3ccccc3)nc3cc(F)ccc3c2=O)cc1 showed an inhibition in vivo at 50 mg/kg of 39%. COc1ccc(-c2nc3cc(F)ccc3c(=O)n2-c2ccc(SC)cc2)cc1 showed an inhibition in vivo at 50 mg/kg of 37%. Compound CS(=O)(=O)c1ccc(-n2c(-c3ccccc3)nc3ccc(Br)cc3c2=O)cc1 has an inhibition in vivo at 50 mg/kg of 44%. In the case of COc1ccc(-c2nc3ccccc3c(=O)n2-c2ccc(SC)cc2)cc1, the inhibition in vivo at 50 mg/kg is reported as 38%. For CS(=O)(=O)c1ccc(-n2c(-c3ccccc3)nc3cc(F)ccc3c2=O)cc1, the inhibition in vivo at 50 mg/kg was 39%. For COc1ccc(-c2nc3cc(Cl)ccc3c(=O)n2-c2ccc(S(C)(=O)=O)cc2)cc1, the inhibition in vivo at 50 mg/kg was 41%. CS(=O)(=O)c1ccc(-n2c(-c3ccccc3)nc3ccccc3c2=O)cc1 showed an inhibition in vivo at 50 mg/kg of 36%.

Species: Rattus norvegicus
Test: animal or person
Settings: po, 4.5 h, read-out: INH
COc1ccc2c(c1)c(CC(=O)O)c(C)n2C(=O)c1ccc(Cl)cc1 [INDOMETHACIN] showed an inhibition in vivo at 10 mg/kg of 49%.

What follows are compounds tested against T1, Prostaglandin G/H synthase 1 (Ovis aries) (UniProt P05979) (assay: Inhibition of sheep COX-1 at 20 uM by cayman colorimetric assay). Settings: not given.
T1 sequence (whole entry): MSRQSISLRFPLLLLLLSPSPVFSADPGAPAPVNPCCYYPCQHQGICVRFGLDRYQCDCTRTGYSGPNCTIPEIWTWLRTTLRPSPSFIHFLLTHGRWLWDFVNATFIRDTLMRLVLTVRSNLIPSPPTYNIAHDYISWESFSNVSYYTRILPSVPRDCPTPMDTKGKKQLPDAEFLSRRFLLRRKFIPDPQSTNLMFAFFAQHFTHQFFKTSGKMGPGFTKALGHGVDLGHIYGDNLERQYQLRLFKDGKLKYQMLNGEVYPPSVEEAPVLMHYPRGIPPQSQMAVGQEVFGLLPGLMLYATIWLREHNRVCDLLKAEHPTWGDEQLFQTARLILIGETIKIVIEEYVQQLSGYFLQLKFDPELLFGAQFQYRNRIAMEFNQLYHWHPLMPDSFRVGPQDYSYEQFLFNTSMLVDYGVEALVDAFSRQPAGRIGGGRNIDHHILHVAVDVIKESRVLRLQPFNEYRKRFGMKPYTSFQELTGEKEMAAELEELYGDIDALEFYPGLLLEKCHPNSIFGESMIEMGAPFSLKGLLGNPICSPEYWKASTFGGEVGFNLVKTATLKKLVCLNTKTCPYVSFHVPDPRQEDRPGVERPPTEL
Summary of the method: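 Ovine COX-1 activity measured with a commercial ovine COX-1/COX-2 inhibitor screening kit, with calculations done per the kit guidelines. Each value is the mean of two determinations.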
Work on CS(=O)(=O)c1ccc(-n2c(-c3ccccc3)nc3ccc(Br)cc3c2=O)cc1 yielded an inhibition of 4%. In the case of COc1ccc(-c2nc3ccccc3c(=O)n2-c2ccc(SC)cc2)cc1, the inhibition is reported as 30%. Work on CS(=O)(=O)c1ccc(-n2c(-c3ccccc3)nc3cc(F)ccc3c2=O)cc1 yielded an inhibition of 15%. COc1ccc(-c2nc3cc(Cl)ccc3c(=O)n2-c2ccc(S(C)(=O)=O)cc2)cc1 showed an inhibition of 12%. CS(=O)(=O)c1ccc(-n2c(-c3ccccc3)nc3ccccc3c2=O)cc1 showed an inhibition of 13%.

What follows are compounds tested on Rattus norvegicus (assay: Antiinflammatory activity in rat assessed as inhibition of carrageenan-induced paw edema at 50 mg/kg, po measured after 360 min by Plethysmograph). Settings: 6 h.
Assay type: functional
Summary of the method: as §1
With CSc1ccc(-n2c(-c3ccccc3)nc3cc(F)ccc3c2=O)cc1 the inhibition in vivo at 50 mg/kg was 40%. COc1ccc(-c2nc3cc(F)ccc3c(=O)n2-c2ccc(SC)cc2)cc1 was tested, and the inhibition in vivo at 50 mg/kg was 40%. Compound CS(=O)(=O)c1ccc(-n2c(-c3ccccc3)nc3ccc(Br)cc3c2=O)cc1 has an inhibition in vivo at 50 mg/kg of 49%. COc1ccc(-c2nc3ccccc3c(=O)n2-c2ccc(SC)cc2)cc1 gave an inhibition in vivo at 50 mg/kg of 40%. For CS(=O)(=O)c1ccc(-n2c(-c3ccccc3)nc3cc(F)ccc3c2=O)cc1, the inhibition in vivo at 50 mg/kg was 41%. Compound COc1ccc(-c2nc3cc(Cl)ccc3c(=O)n2-c2ccc(S(C)(=O)=O)cc2)cc1 has an inhibition in vivo at 50 mg/kg of 43%. CS(=O)(=O)c1ccc(-n2c(-c3ccccc3)nc3ccccc3c2=O)cc1 was tested, and the inhibition in vivo at 50 mg/kg was 39%.

Species: Ovis aries
Test: Selectivity ratio of inhibition for sheep COX-1 to inhibition for sheep COX-2 at 20 uM
Settings: not given
Compound CS(=O)(=O)c1ccc(-n2c(-c3ccccc3)nc3ccc(Br)cc3c2=O)cc1 has a Selectivity ratio of 0.04. COc1ccc(-c2nc3ccccc3c(=O)n2-c2ccc(SC)cc2)cc1 gave a Selectivity ratio of 0.536. For CS(=O)(=O)c1ccc(-n2c(-c3ccccc3)nc3cc(F)ccc3c2=O)cc1, the Selectivity ratio was 0.238. In the case of COc1ccc(-c2nc3cc(Cl)ccc3c(=O)n2-c2ccc(S(C)(=O)=O)cc2)cc1, the Selectivity ratio is reported as 0.167. In the case of CS(=O)(=O)c1ccc(-n2c(-c3ccccc3)nc3ccccc3c2=O)cc1, the Selectivity ratio is reported as 0.31.

These compounds were tested on Rattus norvegicus (assay: Toxicity in albino Wistar rat assessed as ulcerogenic activity measuring gastric ulcer lesion index at 10 mg/kg, po once daily for four consecutive days). Settings: in vivo.
Assay type: organism-based, Stomach
Parameters: dose 10 mg/kg, route oral
Summary of the method: as §2
COc1ccc2c(c1)c(CC(=O)O)c(C)n2C(=O)c1ccc(Cl)cc1 [INDOMETHACIN] was tested, and the Activity was 1.42 cm.

Each compound was assayed on Rattus norvegicus (assay: Antiinflammatory activity in rat assessed as inhibition of carrageenan-induced paw edema at 50 mg/kg, po measured after 180 min by Plethysmograph). Settings: 3 h.
Assay type: functional
Summary of the method: as §1
With CSc1ccc(-n2c(-c3ccccc3)nc3cc(F)ccc3c2=O)cc1 the inhibition in vivo at 50 mg/kg was 36%. With COc1ccc(-c2nc3cc(F)ccc3c(=O)n2-c2ccc(SC)cc2)cc1 the inhibition in vivo at 50 mg/kg was 34%. Work on CS(=O)(=O)c1ccc(-n2c(-c3ccccc3)nc3ccc(Br)cc3c2=O)cc1 yielded an inhibition in vivo at 50 mg/kg of 40%. COc1ccc(-c2nc3ccccc3c(=O)n2-c2ccc(SC)cc2)cc1 was tested, and the inhibition in vivo at 50 mg/kg was 34%. CS(=O)(=O)c1ccc(-n2c(-c3ccccc3)nc3cc(F)ccc3c2=O)cc1 gave an inhibition in vivo at 50 mg/kg of 34%. Compound COc1ccc(-c2nc3cc(Cl)ccc3c(=O)n2-c2ccc(S(C)(=O)=O)cc2)cc1 has an inhibition in vivo at 50 mg/kg of 38%. CS(=O)(=O)c1ccc(-n2c(-c3ccccc3)nc3ccccc3c2=O)cc1 was tested, and the inhibition in vivo at 50 mg/kg was 33%.
